Among the data in ChEMBL document CHEMBL3817737, “Structure-Based Identification of Novel Ligands Targeting Multiple Sites within a Chemokine-G-Protein-Coupled-Receptor Interface” (J Med Chem, 2016) are Activity and Kd values, retold here.

Assay [1] addresses T1, Stromal cell-derived factor 1 (Homo sapiens, UniProt P48061). As to the kind of experiment: Binding affinity to His6-SUMO fusion tagged wild type human [U-15N]CXCL12 expressed in Escherichia coli assessed as induction of chemical shift perturbations to residues at I4/I6 binding site by 2D 1H-15N HMQC NMR spectroscopy. A digest of the protocol:
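[U-15N]-CXCL12 WT was made as a His6SUMO fusion in E. coli (Terrific Broth, 1 mM IPTG) and taken from inclusion bodies by Ni-NTA. Combined CSP = ((5ΔδH)2+(ΔδN)2)0.5. Kd came from single-site quadratic fits of the most-perturbed residues, fitted individually and averaged (±SD).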

For assay [2], the target named is T1, Stromal cell-derived factor 1. As to the kind of experiment: Binding affinity to His6-SUMO fusion tagged wild type human [U-15N]CXCL12 expressed in Escherichia coli by 2D 1H-15N HMQC NMR spectroscopy.
For assay [3], the target named is Stromal cell-derived factor 1 (Homo sapiens, UniProt P48061, A65C/L36C).
Sequence of Stromal cell-derived factor 1 (Homo sapiens, UniProt P48061, A65C/L36C) (P48061 22-93 L57C/A86C limits assumed): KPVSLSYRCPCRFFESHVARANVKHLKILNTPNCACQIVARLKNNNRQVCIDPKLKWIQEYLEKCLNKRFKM

T1 sequence (P48061 whole entry, the tested form may be a part): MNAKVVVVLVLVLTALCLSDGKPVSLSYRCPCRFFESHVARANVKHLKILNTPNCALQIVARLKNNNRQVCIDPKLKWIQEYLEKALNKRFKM

Consider `C[C@H](NC(=O)CCn1ccc2c(Cl)cccc21)C(=O)O`, for which the Activity in assay [1] came to 16.7%. The dissociation constant Kd (commonly the equilibrium constant for the complex coming apart) in assay [2] (read-out: Kd) was found to be 1700 µM.

With `CC(C)O.CCCOc1ccc(C(Nc2ccc(F)cc2)P(=O)(O)O)cc1` (stereo unspecified), the dissociation constant (Kd) in assay [3] was 74 µM; in assay [2], “Dose-dependent effect”.

For `Cc1ccc(NS(=O)(=O)c2ccc(OCC(=O)O)c(C)c2)cc1C`, the Activity in assay [1] is 12.5%.

`O=C(O)CC1c2ccccc2CCN1C(=O)Nc1cccc(F)c1` (stereo unspecified): the Activity in assay [1] was determined as 12.5%.
